Measured values as given in ChEMBL document CHEMBL4219028, “Development of Protein Degradation Inducers of Androgen Receptor by Conjugation of Androgen Receptor Ligands and Inhibitor of Apoptosis Protein Ligands” (J Med Chem, 2018).
The source made the active and inactive calls.

Key:
VCaP [1] = test: Induction of apoptosis in human VCaP cells assessed as late apoptotic cells at 3 uM in presence of pan-caspase inhibitor zVAD-FMK after 24 hrs by Annexin V-FITC/propidium iodide staining-based flow cytometry (reference value: 0.1%); assay type: functional
PC-3 [2] = test: Cytotoxicity against human PC3 cells at 3 uM after 48 hrs by WST-8 assay; assay type: functional, cell-based
In short: (§1)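 Seeded at 5 × 10^3 cells/well; compound added after 24 h and incubated 48 h. WST-8 reagent then added for 0.5 h at 37 °C, 5% CO2, with absorbance read at 450 nm. A549, PC-3, LNCaP and VCaP were kept in RPMI-1640 + 10% FBS; HT1080 in DMEM + 10% FBS. Means ± SD, n = 3; Student's t-test against vehicle.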

[3] = molecular target: T1, Androgen receptor/Baculoviral IAP repeat-containing protein 2 (Homo sapiens, UniProt P10275+Q13490); test: Induction of AR/cIAP1 interaction in human 22Rv1 cells assessed as ubiquitin proteasome system mediated androgen receptor protein degradation at 3 uM after 6 hrs by Western blot analysis; assay type: cell-based
In short: (§2)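 22Rv1 cells were treated with compound, or with separate ligands (30 μM or 3 μM each), for 6 h. Lysates in SDS buffer (0.1 M Tris pH 8.0, 1% SDS) were normalized by BCA, run on SDS-PAGE and immunoblotted. AR/GAPDH ratio was normalized to vehicle as 100. DC50 is the concentration giving 50% AR reduction; means ± SD, n = 3; t-test against vehicle.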

VCaP [4] = test: Cytotoxicity against human VCaP cells at 3 uM after 48 hrs by WST-8 assay; assay type: functional, cell-based; in short: as §1
[5] = molecular target: T1, Androgen receptor/Baculoviral IAP repeat-containing protein 2; test: Induction of AR/cIAP1 interaction in human 22Rv1 cells assessed as ubiquitin proteasome system mediated androgen receptor protein degradation at 3 uM in presence of proteasome inhibitor MG132 after 6 hrs by Western blot analysis; assay type: cell-based
In short: (§3)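 22Rv1 or VCaP cells were given 3 μM degrader with or without 10 μM proteasome inhibitor over a time course. AR was detected by Western blot (SDS lysis, BCA normalization) and AR/GAPDH was normalized to vehicle as 100. Means ± SD, n = 3.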

VCaP [6] = test: Induction of apoptosis in human VCaP cells assessed as early apoptotic cells at 3 uM after 24 hrs by Annexin V-FITC/propidium iodide staining-based flow cytometry (reference value: 0.5%); assay type: functional
VCaP [7] = test: Induction of apoptosis in human VCaP cells assessed as early apoptotic cells at 3 uM in presence of pan-caspase inhibitor zVAD-FMK after 24 hrs by Annexin V-FITC/propidium iodide staining-based flow cytometry (reference value: 0.5%); assay type: functional
VCaP [8] = test: Induction of apoptosis in human VCaP cells assessed as necrotic cells at 3 uM after 24 hrs by Annexin V-FITC/propidium iodide staining-based flow cytometry (reference value: 0.5%); assay type: functional
VCaP [9] = test: Induction of apoptosis in human VCaP cells assessed as increase in cleaved PARP levels at 1 to 3 uM after 24 hrs by Western blot method; assay type: functional, cell-based
In short: (§4)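 VCaP cells were treated 24 h with compound, or with 3 μM compound plus graded pan-caspase inhibitor. Cleaved caspase-3 and cleaved PARP were detected by Western blot of SDS lysates normalized by BCA.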

[10] = molecular target: T1, Androgen receptor/Baculoviral IAP repeat-containing protein 2; test: Induction of AR/cIAP1 interaction in human VCaP cells assessed as ubiquitin proteasome system mediated androgen receptor protein degradation by measuring reduction in DHT-stimulated PSA mRNA expression at 3 uM after 24 hrs by qPCR analysis; assay type: cell-based
In short: (§5)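 VCaP cells were held 2 days in phenol red-free RPMI + 5% charcoal-stripped FBS, then given 1 nM DHT with or without 3 μM compound for 24 h. RNA was isolated and cDNA made from 1 μg with oligo-dT. qPCR used the comparative Ct method, with values relative to vehicle = 1. Means ± SD, n = 3.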

VCaP [11] = test: Induction of apoptosis in human VCaP cells assessed as viable cells at 3 uM in presence of pan-caspase inhibitor zVAD-FMK after 24 hrs by Annexin V-FITC/propidium iodide staining-based flow cytometry (reference value: 98.9%); assay type: functional; conditions: read-out: Activity
HT-1080 [12] = test: Cytotoxicity against human HT1080 cells at 3 uM after 48 hrs by WST-8 assay; assay type: functional, cell-based; in short: as §1
[13] = molecular target: T1, Androgen receptor/Baculoviral IAP repeat-containing protein 2; test: Induction of AR/cIAP1 interaction in human 22Rv1 cells assessed as ubiquitin proteasome system mediated androgen receptor protein degradation at 3 uM by Western blot analysis; assay type: cell-based; conditions: TDE = time-dependent effect; in short: as §2
[14] = molecular target: T1, Androgen receptor/Baculoviral IAP repeat-containing protein 2; test: Induction of AR/cIAP1 interaction in human VCaP cells assessed as ubiquitin proteasome system mediated androgen receptor protein degradation by measuring reduction in DHT-stimulated NKX3.1 mRNA expression at 3 uM after 24 hrs by qPCR analysis; assay type: cell-based; in short: as §5
VCaP [15] = test: Induction of morphological changes in human VCaP cells at 3 uM after 24 hrs by phase contrast microscopic analysis; assay type: functional, cell-based
In short: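 VCaP cells were treated 24 h with 3 μM compound and imaged by phase-contrast microscopy.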

LNCaP = test: Cytotoxicity against human LNCAP cells expressing androgen receptor at 3 uM after 48 hrs by WST-8 assay; assay type: functional, cell-based; in short: as §1
HT-1080 [16] = test: Cytotoxicity against human HT1080 cells at 100 uM after 6 hrs by WST-8 assay; assay type: functional, cell-based
In short: (§6)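 WST-8 viability read at 450 nm after 6 h exposure to 100 μM compound. Reagent incubated 0.5 h at 37 °C. A549 and PC-3 were kept in RPMI-1640 + 10% FBS; HT1080 in DMEM + 10% FBS.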

VCaP [17] = test: Induction of apoptosis in human VCaP cells assessed as caspase-3 activation at 3 uM in presence of proteasome inhibitor MG132 after 9 hrs by Western blot method; assay type: functional, cell-based
In short: (§7)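 VCaP cells were incubated 9 h with 3 μM compound and/or 10 μM proteasome inhibitor. Apoptotic markers were assessed by Western blot.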

A549 [18] = test: Cytotoxicity against human A549 cells at 3 uM after 48 hrs by WST-8 assay; assay type: functional, cell-based; in short: as §1
[19] = molecular target: T1, Androgen receptor/Baculoviral IAP repeat-containing protein 2; test: Induction of AR/cIAP1 interaction in human VCaP cells assessed as ubiquitin proteasome system mediated androgen receptor protein degradation by measuring reduction in DHT-stimulated KLK2 mRNA expression at 3 uM after 24 hrs by qPCR analysis; assay type: cell-based; in short: as §5
VCaP [20] = test: Induction of apoptosis in human VCaP cells assessed as late apoptotic cells at 3 uM after 24 hrs by Annexin V-FITC/propidium iodide staining-based flow cytometry (reference value: 0.1%); assay type: functional
VCaP [21] = test: Induction of apoptosis in human VCaP cells assessed as caspase-3 activation at 1 to 3 uM after 24 hrs by Western blot analysis; assay type: functional, cell-based; in short: as §4
[22] = molecular target: T1, Androgen receptor/Baculoviral IAP repeat-containing protein 2; test: Induction of AR/cIAP1 interaction in human VCaP cells assessed as ubiquitin proteasome system mediated androgen receptor protein degradation at 3 uM in presence of proteasome inhibitor MG132 after 6 hrs by Western blot analysis; assay type: cell-based; in short: as §3
VCaP [23] = test: Induction of apoptosis in human VCaP cells assessed as viable cells at 3 uM after 24 hrs by Annexin V-FITC/propidium iodide staining-based flow cytometry (reference value: 98.9%); assay type: functional; conditions: read-out: Activity
VCaP [24] = test: Induction of apoptosis in human VCaP cells assessed as caspase-3 activation at 1 to 3 uM in presence of pan-caspase inhibitor zVAD-FMK after 24 hrs by Western blot analysis; assay type: functional, cell-based; in short: as §4
[25] = molecular target: T1, Androgen receptor/Baculoviral IAP repeat-containing protein 2; test: Induction of AR/cIAP1 interaction in human 22Rv1 cells assessed as ubiquitin proteasome system mediated androgen receptor protein degradation at 1 to 3 uM after 6 hrs by Western blot analysis; assay type: cell-based; in short: as §2
VCaP [26] = test: Induction of apoptosis in human VCaP cells assessed as increase in cleaved PARP levels at 1 to 3 uM in presence of pan-caspase inhibitor zVAD-FMK after 24 hrs by Western blot analysis; assay type: functional, cell-based; in short: as §4
[27] = molecular target: T1, Androgen receptor/Baculoviral IAP repeat-containing protein 2; test: Induction of AR/cIAP1 interaction in human VCaP cells assessed as ubiquitin proteasome system mediated androgen receptor protein degradation by measuring reduction in DHT-stimulated TMPRSS2 mRNA expression at 3 uM after 24 hrs by qPCR analysis; assay type: cell-based; in short: as §5
A549 [28] = test: Cytotoxicity against human A549 cells at 100 uM after 6 hrs by WST-8 assay; assay type: functional, cell-based; in short: as §6
VCaP [29] = test: Induction of apoptosis in human VCaP cells assessed as increase in cleaved PARP levels at 3 uM in presence of proteasome inhibitor MG132 after 9 hrs by Western blot method; assay type: functional, cell-based; in short: as §7
VCaP [30] = test: Induction of apoptosis in human VCaP cells assessed as necrotic cells at 3 uM in presence of pan-caspase inhibitor zVAD-FMK after 24 hrs by Annexin V-FITC/propidium iodide staining-based flow cytometry (reference value: 0.5%); assay type: functional
PC-3 [31] = test: Cytotoxicity against human PC3 cells at 100 uM after 6 hrs by WST-8 assay; assay type: functional, cell-based; in short: as §6

T1 sequence (P10275 whole entry, looked up): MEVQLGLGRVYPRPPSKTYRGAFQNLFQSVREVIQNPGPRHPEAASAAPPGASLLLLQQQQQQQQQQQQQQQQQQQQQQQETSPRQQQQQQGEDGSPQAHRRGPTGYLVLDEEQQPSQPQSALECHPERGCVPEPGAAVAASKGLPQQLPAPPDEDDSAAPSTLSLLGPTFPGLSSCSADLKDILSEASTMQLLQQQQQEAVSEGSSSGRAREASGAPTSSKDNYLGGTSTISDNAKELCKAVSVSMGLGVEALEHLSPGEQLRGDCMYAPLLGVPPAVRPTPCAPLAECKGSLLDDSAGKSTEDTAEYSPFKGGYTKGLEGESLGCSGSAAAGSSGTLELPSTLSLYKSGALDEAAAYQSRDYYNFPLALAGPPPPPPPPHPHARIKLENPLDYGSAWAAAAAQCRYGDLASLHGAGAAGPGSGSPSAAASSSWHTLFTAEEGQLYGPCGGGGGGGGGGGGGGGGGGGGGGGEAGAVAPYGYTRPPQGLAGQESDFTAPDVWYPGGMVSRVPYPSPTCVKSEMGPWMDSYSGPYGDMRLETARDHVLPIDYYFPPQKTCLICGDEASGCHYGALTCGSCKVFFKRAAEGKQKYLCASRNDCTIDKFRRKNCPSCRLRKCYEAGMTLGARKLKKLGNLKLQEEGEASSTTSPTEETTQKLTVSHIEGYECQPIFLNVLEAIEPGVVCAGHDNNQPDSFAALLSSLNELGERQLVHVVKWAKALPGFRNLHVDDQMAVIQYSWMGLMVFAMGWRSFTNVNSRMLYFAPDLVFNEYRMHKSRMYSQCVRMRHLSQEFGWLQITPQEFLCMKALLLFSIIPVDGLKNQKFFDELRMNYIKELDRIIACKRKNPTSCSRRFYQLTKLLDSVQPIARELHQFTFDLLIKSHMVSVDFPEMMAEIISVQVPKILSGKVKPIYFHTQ
T1 sequence (Q13490 whole entry, looked up): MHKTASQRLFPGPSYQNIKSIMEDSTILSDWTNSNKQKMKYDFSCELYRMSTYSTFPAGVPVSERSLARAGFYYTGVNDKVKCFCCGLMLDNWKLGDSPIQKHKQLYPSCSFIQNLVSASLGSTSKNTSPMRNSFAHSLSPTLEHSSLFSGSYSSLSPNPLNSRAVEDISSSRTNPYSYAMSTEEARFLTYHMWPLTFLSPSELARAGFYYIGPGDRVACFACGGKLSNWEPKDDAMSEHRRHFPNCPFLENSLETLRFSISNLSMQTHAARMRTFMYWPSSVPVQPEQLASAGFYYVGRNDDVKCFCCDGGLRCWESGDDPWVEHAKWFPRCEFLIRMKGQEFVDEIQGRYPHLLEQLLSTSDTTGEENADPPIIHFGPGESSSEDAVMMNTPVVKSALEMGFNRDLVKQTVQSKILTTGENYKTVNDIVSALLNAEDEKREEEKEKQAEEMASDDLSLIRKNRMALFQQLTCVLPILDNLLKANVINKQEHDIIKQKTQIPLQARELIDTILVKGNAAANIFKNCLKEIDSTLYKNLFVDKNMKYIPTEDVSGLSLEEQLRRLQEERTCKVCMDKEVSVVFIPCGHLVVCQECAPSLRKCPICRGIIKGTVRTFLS

CN[C@@H](C)C(=O)N[C@H](C(=O)N1CCC[C@H]1c1nc(C(=O)c2cccc(OCCOCCOCCOCCOc3ccc(Cn4c(C)c(C#N)c(-c5ccc(C#N)cc5)c4C)cc3)c2)cs1)C1CCCCC1
0.6%: Activity (VCaP [1])
0.4%: Activity (VCaP [20])
11.6%: Activity (VCaP [6])
96.8%: viability at 3 µM (VCaP [11])
87.7%: viability at 3 µM (VCaP [23])
1.5%: Activity (VCaP [7])
active: Activity [3] | Activity (VCaP [4]) | Activity (VCaP [9]) | Activity [10] | Activity [13] Tde | Activity [14] | Activity (VCaP [15]) | Activity (LNCaP) | Activity (HT-1080 [16]) | Activity [19] | Activity (VCaP [21]) | Activity [25] | Activity [27] | Activity (A549 [28]) | Activity (PC-3 [31])
1.1%: Activity (VCaP [30])
inactive: Activity (PC-3 [2]) | Activity [5] | Activity (HT-1080 [12]) | Activity (VCaP [17]) | Activity (A549 [18]) | Activity [22] | Activity (VCaP [24]) | Activity (VCaP [26]) | Activity (VCaP [29])
0.3%: Activity (VCaP [8])
